Results as given in article PMC10582055 (Saudi Pharmaceutical Journal : SPJ, 2023).

Legend:
Format in all cases: in vivo, Wistar rats
CYP3A2 = assay: Hepatic and intestinal CYP3A2 protein expression
How it was run: (§1)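 Wistar rats (n = 6/group), fasted overnight and dosed by intragastric gavage: saline for 7 days; saline for 6 days, then the drug at 25 mg/kg p.o. on day 7; the drug on day 7 given 2 h after test compound at 40 mg/kg; or test compound at 40 mg/kg for 7 days. Liver and intestine protein (BCA) was run on 10% SDS-PAGE and blotted to PVDF. Primary antibodies with β-actin overnight at 4 °C, secondary 2 h, chemiluminescence, densitometry. Mean ± SD, one-way ANOVA.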

[1] = Pharmacokinetics of oral DAS in rats with or without SA pretreatment; settings: for k el: Kel; for MRT inf: MRT 0-inf_obs
BCRP/ABCG2 = assay: Hepatic and intestinal BCRP/ABCG2 protein expression
How it was run: as §1

Pgp/MDR1 = assay: Hepatic and intestinal Pgp/MDR1 protein expression
How it was run: as §1

[2] = Wistar, rat, plasma, po, 25 mg/kg, rats, DAS 25 mg/kg p.o. after SA 40 mg/kg p.o. pretreatment for seven days, Mean ± SD
[3] = Wistar, rat, plasma, po, 25 mg/kg, rats, DAS 25 mg/kg p.o. single dose, alone, Mean ± SD
[4] = decrease, SA 40 mg/kg + DAS 25 mg/kg vs DAS alone, rats
[5] = increase, SA 40 mg/kg + DAS 25 mg/kg vs DAS alone, rats
[6] = rats, DAS 25 mg/kg p.o. after SA 40 mg/kg p.o. pretreatment for seven days, Mean ± SD
[7] = rats, DAS 25 mg/kg p.o. single dose, alone, Mean ± SD
[8] = intestine, SA 40 mg/kg alone vs normal rats
[9] = liver, SA 40 mg/kg alone vs normal rats
[10] = intestine, SA-pretreated rats + DAS vs DAS alone
[11] = liver, SA-pretreated rats + DAS vs DAS alone

Cc1nc(Nc2ncc(C(=O)Nc3c(C)cccc3Cl)s2)cc(N2CCN(CCO)CC2)n1 [DAS, Dasatinib]
increase of intestinal CYP3A2 protein expression (CYP3A2; intestine, DAS administered rats (25 mg/kg p.o.) vs normal rats): 92.97%
increase of hepatic CYP3A2 protein expression (CYP3A2; liver, DAS administered rats (25 mg/kg p.o.) vs normal rats): 92.03%
half-life ([1]; Wistar, rat, plasma, po, 25 mg/kg): 335 ± 12 min
AUC(0-t) [1, 2]: 2210 ± 96.3 ng·h/mL
AUC(0-t) [1, 3]: 1720 ± 70.6 ng·h/mL
Cmax [1, 2]: 419 ± 18.8 ng/mL
Cmax [1, 3]: 259 ± 9.71 ng/mL
k el [1, 2]: 3.33e-05 s⁻¹
k el [1, 3]: 4.44e-05 s⁻¹
MRT inf [1, 2]: 8.2 ± 0.25 h
MRT inf [1, 3]: 7.31 ± 0.17 h
% Change in Cl [1, 4]: 26.97%
% Change in Kel [1, 4]: 22.33%
% Change in Vd [1, 4]: 5.96%
% Change in AUC 0-t [1, 5]: 28.98%
% Change in AUMC 0-∞ [1, 5]: 53.63%
% Change in Cmax [1, 5]: 62.02%
% Change in MRT 0-inf_obs [1, 5]: 12.08%
% Change in T1/2 [1, 5]: 28.82%
% Change in Tmax [1, 5]: 100%
AUMC 0-∞ [1, 6]: 23569.00 ± 1418.58 ng/mL*h^2
Cl [1, 6]: 0.009 ± 0.00 (mg/kg)/(ng/mL)/h
Tmax [1, 6]: 2.00 ± 0.00 h
Vd [1, 6]: 0.070 ± 0.004 (mg/kg)/(ng/mL)
AUMC 0-∞ [1, 7]: 15341.83 ± 607.98 ng/mL*h^2
Cl [1, 7]: 0.012 ± 0.001 (mg/kg)/(ng/mL)/h
T1/2 [1, 7]: 4.34 ± 0.11 h
Vd [1, 7]: 0.075 ± 0.003 (mg/kg)/(ng/mL)
induction of intestinal BCPR/ABCG2 protein expression (BCRP/ABCG2; intestine, DAS per-oral administration vs normal rats): 73.55%
induction of hepatic BCPR/ABCG2 protein expression (BCRP/ABCG2; liver, DAS per-oral administration vs normal rats): 75.09%
induction of intestinal Pgp/MDR1 protein expression (Pgp/MDR1; intestine, DAS administration vs normal rats): 76.42%
induction of hepatic Pgp/MDR1 protein expression (Pgp/MDR1; liver, DAS administration vs normal rats): 72.30%

COc1cc(/C=C/C(=O)O)cc(OC)c1O [SA, Sinapic acid]
inhibition of intestinal CYP3A2 protein expression (CYP3A2; [8]): 89.47%
inhibition of hepatic CYP3A2 protein expression (CYP3A2; [9]): 88.91%
inhibition of hepatic CYP3A2 protein expression (CYP3A2; liver, SA 40 mg/kg pretreatment for seven days + DAS vs DAS administered rats): 57.11%
inhibition of intestinal BCPR/ABCG2 protein (BCRP/ABCG2; [10]): 50.48%
inhibition of hepatic BCPR/ABCG2 protein (BCRP/ABCG2; [11]): 51.44%
inhibition of intestinal Pgp/MDR1 protein expression (Pgp/MDR1; [8]): 76.93%
inhibition of intestinal Pgp/MDR1 protein expression (Pgp/MDR1; [10]): 47.43%
inhibition of hepatic Pgp/MDR1 protein expression (Pgp/MDR1; [9]): 84.93%
inhibition of hepatic Pgp/MDR1 protein expression (Pgp/MDR1; [11]): 44.06%
